How the values were obtained:
recombinant PfMAGLLP = recombinant PfMAGLLP (Plasmodium falciparum, UniProt Q8IJ22); test: Fluorogenic substrate assay with rPfMAGLLP; format: biochemical; details: for inhibition at 1 µM: read-out: inhibition of esterase activity of PfMAGLLP; for inhibition of esterase activity of PfMAGLLP: 1 μM compound
[1] = test system: P. falciparum W2 parasites; test: P. falciparum replication assay; format: cell-based, Plasmodium falciparum; details: for EC50: Plasmodium falciparum, W2, 72 h, read-out: EC50 parasite growth inhibition; for effect of isopentenyl pyrophosphate (IPP) on potency: 72 h growth assays in presence and absence of IPP
Procedure, shortened: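 Synchronized ring-stage W2 parasites in human erythrocytes, at 1% parasitemia and 0.5% hematocrit, exposed to test compound for 72 h. Cultures fixed in 1% paraformaldehyde (final) for 30 min at room temperature, then stained overnight at 4°C with 50 nM YOYO-1. Infected (YOYO-1-positive) versus uninfected cells counted by flow cytometry.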

[2] = test system: Sal A-selected clones and parental Dd2_Polδ line; test: IC50 determination for Sal A-selected clones; format: cell-based, Plasmodium falciparum; details: versus parental Dd2_Polδ
[3] = test system: parasites expressing PfATP4 fused to GFP; test: Imaging of PfATP4-GFP parasites; format: cell-based, Plasmodium falciparum; details: 18 h treatment from 24-30 hpi; 2 μM Sal A or 6 μM Orlistat
[4] = test system: Dd2 parasites overexpressing PfMAGLLP or other putative Sal A targets; test: Dose-response assays with parasites overexpressing putative Sal A targets; format: cell-based, Plasmodium falciparum
[5] = test system: serine hydrolases in Plasmodium falciparum parasites; test: FP-Rho labeling competition in whole Pf parasites; format: cell-based; details: 1 μM Sal A
Procedure, shortened: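 P. falciparum cultures (ring/trophozoite, 13% parasitemia) treated with DMSO or test compound for 3 h at 37°C. 50 μg clarified lysate labeled with 1 μM FP-Rho for 1 h at 37°C; SDS-PAGE with in-gel fluorescence scan.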

[6] = test system: Pf lines expressing WT-GFP or S179T-GFP PfPARE; test: Sal A sensitivity of parasites expressing WT or S179T PfPARE-GFP; format: cell-based, Plasmodium falciparum; details: WT-GFP versus S179T-GFP
[7] = target: human depalmitoylase APT1 (Homo sapiens, UniProt O75608); test: FP-Rho labeling competition in HEK293T cells, APT1; format: cell-based
[8] = test system: a variety of mammalian cell lines; details: ref Schulze et al., 2015; cited from earlier work
[9] = test system: T. gondii depalmitoylase PPT1 (TgPPT1); test: FP-Rho labeling competition in T. gondii parasites; format: cell-based, Toxoplasma gondii; details: WT (Δku80) and ΔPPT1 parasites
[10] = target: human depalmitoylase APT2 (Homo sapiens, UniProt O95372); test: FP-Rho labeling competition in HEK293T cells, APT2; format: cell-based
Procedure, shortened: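 Lysates of treated HEK293T cells, clarified at 4°C and quantified by BCA; 50 μg lysate labeled with 1 μM FP-Rho for 1 h at 37°C. Reactions quenched in reducing SDS sample buffer, resolved by SDS-PAGE, and gel fluorescence scanned (532-nm laser, 610-nm filter).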

Sequence of human depalmitoylase APT2 (O95372 whole entry): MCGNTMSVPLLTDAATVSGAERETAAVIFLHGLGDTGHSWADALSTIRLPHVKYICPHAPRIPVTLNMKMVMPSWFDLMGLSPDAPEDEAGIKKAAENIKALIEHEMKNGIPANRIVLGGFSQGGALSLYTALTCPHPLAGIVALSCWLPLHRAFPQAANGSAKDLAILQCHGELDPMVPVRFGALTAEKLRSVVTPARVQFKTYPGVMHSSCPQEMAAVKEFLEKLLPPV
Sequence of human depalmitoylase APT1 (O75608 whole entry): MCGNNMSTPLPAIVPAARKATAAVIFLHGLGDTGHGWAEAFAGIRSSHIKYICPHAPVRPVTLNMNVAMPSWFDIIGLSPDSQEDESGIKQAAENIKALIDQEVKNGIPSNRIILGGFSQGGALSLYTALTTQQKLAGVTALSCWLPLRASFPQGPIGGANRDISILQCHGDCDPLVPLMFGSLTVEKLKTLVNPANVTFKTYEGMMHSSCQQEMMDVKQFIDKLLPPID

With `O=C(OC(C(F)(F)F)C(F)(F)F)N1CCN(C(c2ccc(Cl)cc2)c2ccc(Cl)cc2)CC1` [JW651] the “potency against recombinant PfMAGLLP relative to Sal A” value (recombinant PfMAGLLP) was “virtually identical potency as Sal A”, the inhibition at 1 µM (recombinant PfMAGLLP) was greater than 90% and the EC50 [1] was 839 nM. The “decrease in potency against parasites as compared with Sal A” value ([1]; W2 parasites) was 16 fold and the “cross-resistance of Sal A-selected clones” value [2] was “no cross-resistance”.

With Salinipostin alkyne [Sal alk] the “effect of isopentenyl pyrophosphate (IPP) on potency” value [1] was “unaffected by IPP” and the “potency against Pf parasites compared with parent natural product” value ([1]; Pf parasites, Figure S1) was “retained full potency”.

Compound `O=C(OC(C(F)(F)F)C(F)(F)F)N1CCC(C(O)(c2ccc3c(c2)OCO3)c2ccc3c(c2)OCO3)CC1` [KML29] has an IC50 (recombinant PfMAGLLP) of 163 nM and an inhibition at 1 µM (recombinant PfMAGLLP) greater than 90%.

With `CCCCCCCCCCC[C@@H](C[C@@H]1OC(=O)[C@H]1CCCCCC)OC(=O)[C@H](CC(C)C)NC=O` [Orlistat] the “potency against recombinant PfMAGLLP relative to Sal A” value (recombinant PfMAGLLP) was “equipotent to Sal A”, the EC50 [1] was 280 nM and the “plasma membrane phenotype of schizonts” value [3] was “disorganized plasma membranes that failed to properly surround the merozoites”. The “cross-resistance of Sal A-selected clones” value [2] was “No significant cross-resistance”.

With `O=C(Oc1ccc([N+](=O)[O-])cc1)N1CCC(C(O)(c2ccc3c(c2)OCO3)c2ccc3c(c2)OCO3)CC1` [JZL 184] the “inhibition of esterase activity of PfMAGLLP” value (recombinant PfMAGLLP) was 25%.

With `O=C(ON1C(=O)CCC1=O)N1CCN(C(c2ccc(Cl)cc2)c2ccc(Cl)cc2)CC1` [MJN110] the “inhibition of esterase activity of PfMAGLLP” value (recombinant PfMAGLLP) was “more than 90%”.

For Salinipostin A [Sal A], the “shift in EC50 in parasites overexpressing PF3D7_0808500 or PF3D7_0818600” value ([4]; exogenous overexpression) was “no shift in EC50”, the “shift in EC50 in parasites overexpressing PfMAGLLP versus WT” value ([4]; exogenously transfected plasmid) was “no apparent shift” and the “inhibition of FP-Rho labeling of hydrolases in whole Pf parasites” value [5] was “Several hydrolases were inhibited”. The “sensitivity of parasites expressing WT or catalytically dead PfPARE” value [6] was “equally sensitive”, the “inhibition of APT1 (FP-Rho competition)” value [7] was “inhibits the human depalmitoylases APT1 and APT2 in a dose-dependent manner” and the “effect of isopentenyl pyrophosphate (IPP) on potency” value [1] was “unaffected by IPP”. For the same compound, the “selectivity index over a variety of mammalian cell lines” value [8] was > 1,000, the “competition with FP-Rho for labeling of TgPPT1” value [9] was “able to compete with FP-Rho for labeling of TgPPT1” and the “plasma membrane phenotype of schizonts” value [3] was “disorganized plasma membranes that failed to properly surround the merozoites”. The “inhibition of APT2 (FP-Rho competition)” value [10] was “inhibits the human depalmitoylases APT1 and APT2 in a dose-dependent manner” and the “relative potency APT2 versus APT1” value [10] was “increased potency against APT2 over APT1”.

— publication PMC8027986 (Cell chemical biology, 2020)
